Experiment [1] deals with Kappa-type opioid receptor (Cavia porcellus) (UniProt P41144). Kind of experiment: Opioid receptor kappa 1 antagonistic activity was measured by the displacement of ethylketazocine in the guinea pig ileum at a concentration of 100 nM. Type of experiment: functional, tissue-based. In outline:
(§1)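 Guinea pig ileum. Antagonist (nM, as stated on line) incubated 15 min before testing. Agonists: morphine (μ) and ethylketazocine (κ).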

Experiment [2] has as its target Mu-type opioid receptor (Cavia porcellus) (UniProt P97266). Kind of experiment: Antagonist potency was determined as the ratio of [antagonist] to (IC50 ratio-1) for Opioid receptor mu 1. Type of experiment: functional. A digest of the protocol:
(§2)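 Ke (nM) = [antagonist]/(IC50 ratio − 1). IC50 ratio is agonist IC50 with antagonist over the control IC50 in the same preparation. Antagonist preincubated 15 min. Agonists: DADLE in mouse vas deferens (δ); morphine (μ) and ethylketazocine (κ) in guinea pig ileum. n ≥ 3.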

In experiment [3] the target is Opioid receptors; mu & delta (Homo sapiens) (UniProt P41143+P35372). As to the kind of experiment: Selectivity ratio was determined from Ke value of Opioid receptor mu 1 and Opioid receptor delta 1. Type of experiment: protein assay. Particulars: Cavia porcellus. A digest of the protocol: (§3)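 Ratios of Ke values, μ/δ or κ/δ. Each Ke = [antagonist]/(IC50 ratio − 1). δ from DADLE in mouse vas deferens; μ (morphine) and κ (ethylketazocine) in guinea pig ileum. 15 min antagonist preincubation, n ≥ 3.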

Experiment [4] concerns the target Kappa-type opioid receptor (Cavia porcellus) (UniProt P41144). Kind of experiment: Opioid receptor kappa antagonistic activity was measured by the displacement of ethylketazocine in the guinea pig ileum at a concentration of 100 nM. Type of experiment: functional, tissue-based. In outline:
as §1

Experiment [5] concerns the target Delta-type opioid receptor (Mus musculus) (UniProt P32300). Kind of experiment: Antagonist potency was determined as the ratio of [antagonist] to (IC50 ratio-1) for opioid receptor delta 1. Type of experiment: functional. In outline: as §2
For experiment [6] the target is unchanged. As to the kind of experiment: Opioid receptor delta antagonistic activity was measured by the displacement of DADLE in the mouse vas deferens at tha concentration of 200 nM. Type of experiment: functional. A digest of the protocol:
(§4)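 Mouse vas deferens. Antagonist (nM, as stated on line) incubated with the preparation 15 min before testing. δ agonist [D-Ala2,D-Leu5]enkephalin.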

In experiment [7] the target is Kappa-type opioid receptor (Cavia porcellus) (UniProt P41144). As to the kind of experiment: Antagonist potency was determined as the ratio of [antagonist] to (IC50 ratio-1) for Opioid receptor kappa 1. Type of experiment: functional. A digest of the protocol:
as §2

Experiment [8] has as its target Opioid receptors; delta & kappa (Homo sapiens) (UniProt P41145+P41143). As to the kind of experiment: Selectivity ratio was determined from Ke value of Opioid receptor kappa 1 and Opioid receptor delta 1. Type of experiment: protein assay. The note with it: Cavia porcellus. A digest of the protocol: as §3
Experiment [9] has as its target Mu-type opioid receptor (Cavia porcellus) (UniProt P97266). As to the kind of experiment: Opioid receptor mu antagonistic activity was measured by the displacement of morphine in the guinea pig ileum at a concentration of 100 nM. Type of experiment: functional, tissue-based. In outline: as §1
For experiment [10], the target named is Delta-type opioid receptor (Mus musculus) (UniProt P32300). Kind of experiment: Opioid receptor delta 1 antagonistic activity was measured by the displacement of DADLE in the mouse vas deferens at tha concentration of 200 nM. Type of experiment: functional. In outline:
as §4

The target in experiment [11] is Mu-type opioid receptor (Cavia porcellus) (UniProt P97266). Kind of experiment: Opioid receptor mu 1 antagonistic activity was measured by the displacement of morphine in the guinea pig ileum at a concentration of 100 nM. Type of experiment: functional, tissue-based. In outline: as §1
Experiment [12] concerns the target Kappa-type opioid receptor (Cavia porcellus) (UniProt P41144). Kind of experiment: Opioid receptor kappa 1 antagonistic activity was measured by the displacement of ethylketazocine in the guinea pig ileum at a concentration of 200 nM. Type of experiment: functional, tissue-based. A digest of the protocol:
as §1

The target is the same in experiment [13]. Kind of experiment: Opioid receptor kappa antagonistic activity was measured by the displacement of ethylketazocine in the guinea pig ileum at a concentration of 200 nM. Type of experiment: functional, tissue-based. In outline: as §1
Experiment [14] has as its target Mu-type opioid receptor (Cavia porcellus) (UniProt P97266). As to the kind of experiment: Opioid receptor mu 1 antagonistic activity was measured by the displacement of morphine in the guinea pig ileum at a concentration of 200 nM. Type of experiment: functional, tissue-based. A digest of the protocol: as §1
The target is the same in experiment [15]. As to the kind of experiment: Opioid receptor mu antagonistic activity was measured by the displacement of morphine in the guinea pig ileum at a concentration of 200 nM. Type of experiment: functional, tissue-based. A digest of the protocol:
as §1

Experiment [16] concerns the target Delta-type opioid receptor (Mus musculus) (UniProt P32300). Kind of experiment: Opioid receptor delta 1 antagonistic activity was measured by the displacement of DADLE in the mouse vas deferens at a concentration of 100 nM. Type of experiment: functional. A digest of the protocol: as §4
Experiment [17] concerns the target T1, Mu-type opioid receptor (Cavia porcellus, UniProt P97266). As to the kind of experiment: Binding affinity was measured by the displacement of [3H]- DAMGO in guinea pig brain membrane of Opioid receptor mu 1. Type of experiment: cell membranes. A digest of the protocol: (§5)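 Radioligand displacement from guinea pig brain membranes, modified Werling method. μ sites: [3H]DAMGO. δ sites: [3H]DADLE with 1 μM DAMGO. κ sites: [3H]ethylketazocine with 1 μM DAMGO.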
Background: Displacement assays read how much labelled ligand stays bound in the presence of the test substance.

The target of experiment [18] is T1, Mu-type opioid receptor. As to the kind of experiment: Binding affinity was measured by the displacement of [3H]- DAMGO in guinea pig brain membrane of opioid receptor mu. Type of experiment: cell membranes. A digest of the protocol:
as §5

Experiment [19] concerns the target T2, Kappa-type opioid receptor (Cavia porcellus, UniProt P41144). Kind of experiment: Binding affinity was measured by the displacement of [3H]- EK in guinea pig brain membrane of opioid receptor kappa. Type of experiment: cell membranes. In outline:
as §5

Experiment [20] concerns the target T2, Kappa-type opioid receptor. Kind of experiment: Binding affinity was measured by the displacement of [3H]- EK in guinea pig brain membrane of Opioid receptor kappa 1. Type of experiment: cell membranes. In outline: as §5
For experiment [21], the target named is Delta-type opioid receptor (Mus musculus) (UniProt P32300). As to the kind of experiment: Opioid receptor delta antagonistic activity was measured by the displacement of DADLE in the mouse vas deferens at a concentration of 100 nM. Type of experiment: functional. A digest of the protocol:
as §4

In experiment [22] the target is Mu-type opioid receptor (Cavia porcellus) (UniProt P97266). The note with it: Ileum, 200 nM.

Where a SMILES comes first, the peptide text is derived from it. [ ]: non-standard residue; d: D form. The star is where a group is joined. Tyr(Nα,Nα-allyl2) = C=CCN(CC=C)[C@@H](Cc1ccc(O)cc1)C(=O)*; Aib = CC(C)(N)C(=O)O

What is called Ki is the equilibrium dissociation constant of an inhibitor or competing ligand from its target. Read a low Ki as tighter binding.

Opioid receptors; delta & kappa (Homo sapiens), sequence (P41143 whole entry, looked up): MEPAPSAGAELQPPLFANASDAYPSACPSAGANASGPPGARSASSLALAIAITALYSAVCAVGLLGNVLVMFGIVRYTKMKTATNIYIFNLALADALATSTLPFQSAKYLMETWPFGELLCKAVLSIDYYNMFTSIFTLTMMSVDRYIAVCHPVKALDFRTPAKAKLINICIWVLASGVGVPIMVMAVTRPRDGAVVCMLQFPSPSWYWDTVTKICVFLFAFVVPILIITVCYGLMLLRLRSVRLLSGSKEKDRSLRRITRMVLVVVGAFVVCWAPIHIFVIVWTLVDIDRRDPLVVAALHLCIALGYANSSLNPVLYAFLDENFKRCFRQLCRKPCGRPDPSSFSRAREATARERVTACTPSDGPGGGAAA
Opioid receptors; delta & kappa (Homo sapiens), sequence (P41145 whole entry, looked up): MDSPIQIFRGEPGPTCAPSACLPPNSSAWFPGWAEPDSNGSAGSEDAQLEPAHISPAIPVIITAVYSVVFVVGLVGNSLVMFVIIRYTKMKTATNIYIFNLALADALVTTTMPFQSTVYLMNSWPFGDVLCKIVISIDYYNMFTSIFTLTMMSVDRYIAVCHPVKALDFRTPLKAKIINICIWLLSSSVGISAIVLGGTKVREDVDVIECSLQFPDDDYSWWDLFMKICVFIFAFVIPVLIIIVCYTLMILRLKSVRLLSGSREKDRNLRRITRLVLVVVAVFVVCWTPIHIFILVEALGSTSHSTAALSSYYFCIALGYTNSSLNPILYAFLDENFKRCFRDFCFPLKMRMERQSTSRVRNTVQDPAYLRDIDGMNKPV
Mu-type opioid receptor (Cavia porcellus), sequence (P97266 whole entry): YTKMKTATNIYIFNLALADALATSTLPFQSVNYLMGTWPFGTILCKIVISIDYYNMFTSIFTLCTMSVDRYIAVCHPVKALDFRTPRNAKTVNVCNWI
T1 sequence (P97266 whole entry): as above
Delta-type opioid receptor (Mus musculus), sequence (P32300 whole entry): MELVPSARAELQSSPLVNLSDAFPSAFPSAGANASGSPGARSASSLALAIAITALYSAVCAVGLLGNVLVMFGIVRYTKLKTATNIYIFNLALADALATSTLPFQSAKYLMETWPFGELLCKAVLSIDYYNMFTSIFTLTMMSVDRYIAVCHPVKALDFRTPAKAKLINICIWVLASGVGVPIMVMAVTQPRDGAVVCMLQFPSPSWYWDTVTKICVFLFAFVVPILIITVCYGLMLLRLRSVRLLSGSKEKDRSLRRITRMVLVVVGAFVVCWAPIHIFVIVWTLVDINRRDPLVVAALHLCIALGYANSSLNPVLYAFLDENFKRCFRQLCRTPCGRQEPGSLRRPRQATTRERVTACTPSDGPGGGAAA
Kappa-type opioid receptor (Cavia porcellus), sequence (P41144 whole entry): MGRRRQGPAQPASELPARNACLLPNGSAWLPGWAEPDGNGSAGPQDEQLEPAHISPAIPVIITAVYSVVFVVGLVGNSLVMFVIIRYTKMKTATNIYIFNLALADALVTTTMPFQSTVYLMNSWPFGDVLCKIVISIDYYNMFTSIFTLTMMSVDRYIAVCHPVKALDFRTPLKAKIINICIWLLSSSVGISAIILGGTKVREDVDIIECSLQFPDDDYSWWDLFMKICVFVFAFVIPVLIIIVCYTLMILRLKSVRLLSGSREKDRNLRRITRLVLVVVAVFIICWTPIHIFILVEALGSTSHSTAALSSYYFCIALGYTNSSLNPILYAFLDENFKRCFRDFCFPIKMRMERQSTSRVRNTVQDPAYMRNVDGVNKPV
T2 sequence (P41144 whole entry): as above
Opioid receptors; mu & delta (Homo sapiens), sequence (P35372 whole entry, looked up): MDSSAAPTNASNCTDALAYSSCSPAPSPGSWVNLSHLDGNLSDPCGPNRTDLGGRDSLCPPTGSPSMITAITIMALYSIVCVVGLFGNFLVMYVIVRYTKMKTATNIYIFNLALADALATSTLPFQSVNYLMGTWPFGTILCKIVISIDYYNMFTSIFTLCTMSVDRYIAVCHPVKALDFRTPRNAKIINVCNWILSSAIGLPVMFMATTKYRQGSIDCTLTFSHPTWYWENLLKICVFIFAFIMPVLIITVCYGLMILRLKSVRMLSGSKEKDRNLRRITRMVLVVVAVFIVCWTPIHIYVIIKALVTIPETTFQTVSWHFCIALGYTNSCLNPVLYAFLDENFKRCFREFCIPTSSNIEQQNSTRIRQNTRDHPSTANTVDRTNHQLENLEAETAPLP
Opioid receptors; mu & delta (Homo sapiens), sequence (P41143 whole entry, looked up): as the sequence (P41143 whole entry, looked up) above

For `Cc1ccc2[nH]c3c(c2c1)C[C@@]1(O)[C@H]2Cc4ccc(O)c5c4[C@@]1(CCN2CC1CC1)[C@H]3O5`, the IC50 ratio in experiment [1] was 1.4; in experiment [4], 1.4; in [6], 55.4; in experiment [9], 1.6; in experiment [10], 55.4; in [11], 1.6. In addition, the Ke is greater than 167 nM in experiment [2], 3.7 nM in [5] and greater than 250 nM in experiment [7]. Further, the Selectivity ratio in [3] was greater than 45; in experiment [8] it was greater than 68.
On to `O=[N+]([O-])c1ccc2[nH]c3c(c2c1)C[C@@]1(O)[C@H]2Cc4ccc(O)c5c4[C@@]1(CCN2CC1CC1)[C@H]3O5`, for which the Ke in [2] is greater than 230 nM; in [5] it was 146 nM; in experiment [7], greater than 870 nM. Further, the results for the Selectivity ratio in [3] and in experiment [8] were greater than 1.6 and greater than 5.6, respectively. For the same compound, the IC50 ratio in [6] amounted to 2.4; in experiment [12] it was 1.2; in experiment [13] it was 1.2; in experiment [14] it was 1.9; in [15], 1.9; in experiment [10], 2.4.
Regarding `COc1cccc2c3c([nH]c12)[C@@H]1Oc2c(O)ccc4c2[C@@]12CCN(CC1CC1)[C@H](C4)[C@]2(O)C3`, the IC50 ratio in experiment [16] was 66; in experiment [1] it was 1.5; in experiment [4] it was 1.5; in [9] it was 3; in experiment [21] it was 66; in experiment [11], 3. Moreover, the Ki came out at 16 nM at Mu-type opioid receptor [17], 16 nM on Mu-type opioid receptor [18], 43 nM in experiment [19] and 43 nM in [20]. Besides, the Ke is 50 nM in experiment [2], 1.5 nM in experiment [5] and greater than 185 nM in [7]. Further, the Selectivity ratio in experiment [3] was 32; in [8] it was greater than 120.
`Oc1ccc2c3c1O[C@H]1c4[nH]c5c(Br)cccc5c4C[C@@]4(O)[C@@H](C2)N(CC2CC2)CC[C@]314`: the IC50 ratio came to 85 in experiment [16]; 1.7 in experiment [1]; 1.7 in [4]; 2.2 in experiment [9]; 85 in [21]; 2.2 in [11]. Besides, the inhibition constant Ki at Mu-type opioid receptor [17] worked out at 29 nM; on Mu-type opioid receptor [18], 29 nM; in experiment [19], 333 nM; in [20] it was 333 nM. Besides, the Ke in experiment [2] is 83 nM; in [5], 1.2 nM; in experiment [7], greater than 143 nM. The results for the Selectivity ratio in [3] and in [8] were 71 and greater than 121, respectively.
With `COc1ccc2[nH]c3c(c2c1)C[C@@]1(O)[C@H]2Cc4ccc(O)c5c4[C@@]1(CCN2CC1CC1)[C@H]3O5`, the IC50 ratio in experiment [1] came to 9.2; in experiment [4], 9.2; in [6], 53; in [9], 2.6; in experiment [10] it was 53; in [11], 2.6. Further, the Ke in [2] is greater than 63 nM; in experiment [5], 3.8 nM; in experiment [7], 12 nM. The Selectivity ratio in [3] is greater than 16; in experiment [8] it was 3.2.
As to `C=CCN(CC=C)[C@@H](Cc1ccc(O)cc1)C(=O)NC(C)(C)C(=O)NC(C)(C)C(=O)N[C@@H](Cc1ccccc1)C(=O)N[C@@H](CC(C)C)C(=O)O` ({Tyr(Nα,Nα-allyl2)}-[Aib][Aib]FL-OH), the IC50 ratio in experiment [16] is 15.6; in experiment [1] it was 0.8; in [4] it was 0.8; in experiment [9], 0.6; in experiment [21], 15.6; in experiment [11], 0.6. The Ki (at Mu-type opioid receptor [17]; at Mu-type opioid receptor [18]; in experiment [19]; in [20]) was greater than 1000 nM throughout. Besides, the figures for the Ke in experiment [2], in [5] and in experiment [7] were greater than 1670 nM, 69 nM and greater than 1250 nM, respectively. The Selectivity ratio was greater than 24 in [3] and greater than 18 in experiment [8].
In the case of `Oc1ccc2c3c1O[C@H]1c4[nH]c5ccc(F)cc5c4C[C@@]4(O)[C@@H](C2)N(CC2CC2)CC[C@]314`, the Ki is 1.7 nM on Mu-type opioid receptor [17], 1.7 nM on Mu-type opioid receptor [18], 15 nM in experiment [19] and 15 nM in experiment [20]. Moreover, the Ke in experiment [2] was 49 nM; in [5] it was 1.9 nM; in [7], 38 nM. For the same compound, the values for the Selectivity ratio in [3] and in experiment [8] were 25 and 19, respectively. Also, the IC50 ratio in experiment [6] came to 104; in experiment [12], 6.3; in [13], 6.3; in experiment [14], 5.1; in [10], 104; in [22], 5.1.
Consider `Oc1ccc2c3c1O[C@H]1c4[nH]c5c(F)cccc5c4C[C@@]4(O)[C@@H](C2)N(CC2CC2)CC[C@]314`, for which the IC50 ratio in experiment [16] was determined as 287; in [1], 1.3; in [4], 1.3; in experiment [9] it was 5.3; in [21], 287; in experiment [11] it was 5.3. Moreover, the Ki at Mu-type opioid receptor [17] came out at 49 nM; at Mu-type opioid receptor [18], 49 nM; in experiment [19], 321 nM; in experiment [20], 321 nM. The Ke was 23 nM in experiment [2], 0.35 nM in experiment [5] and greater than 333 nM in [7]. For the same compound, the values for the Selectivity ratio in experiment [3] and in experiment [8] were 67 and greater than 951, respectively.
As to `Oc1ccc2c3c1O[C@H]1c4c(c5ccccc5n4-c4ccccc4)C[C@@]4(O)[C@@H](C2)N(CC2CC2)CC[C@]314`, the IC50 ratio stood at 33 in experiment [16]; 6.7 in experiment [1]; 6.7 in [4]; 1.7 in experiment [9]; 33 in experiment [21]; 1.7 in [11]. Also, the inhibition constant Ki stood at 28 nM on Mu-type opioid receptor [17], 28 nM at Mu-type opioid receptor [18], 746 nM in experiment [19] and 746 nM in [20]. Also, the Ke in experiment [2] is greater than 149 nM; in experiment [5], 3.1 nM; in [7], greater than 152 nM. In addition, the results for the Selectivity ratio in [3] and in experiment [8] were greater than 48 and greater than 49, respectively.

For the origin of these results see ChEMBL document CHEMBL1124798, “Design of peptidomimetic delta opioid receptor antagonists using the message-address concept” (J Med Chem, 1990).
